Data as given in PubChem BioAssay.
Records with an inconclusive call do not appear. Calls of active or inactive are those of the source.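 The calls were made as follows, unless noted: active = viability at or below 27.92% in each of two runs, the all-compound median minus 4 SD; inconclusive = no clear call, values can overlap the other calls; inactive = the rest.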

How the values were obtained:
[1] = OD615 S. cerevisiae growth inhibition, permissive medium, pilot counter-assay, permissive growth control for S. cerevisiae lifespan shortening project (AID 705;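 active = growth inhibition above 25% in both replicates, a cutoff set 3 SD above the mean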); conditions: OD615, 24 h, at 10 µM, hits give high values
In short: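 System: engineered DeaD yeast; Medium: permissive raffinose/galactose medium; Compound dosing: 10 µM single dose, 0.25% DMSO; Incubation: 4 h cell pre-growth, 24 h exposure at 30 °C; Technique: OD at 615 nm; Evaluation: growth inhibition from lowered OD615 after 24 h.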

[2] = Restrictive medium S. cerevisiae growth inhibition, OD615, pilot screen of yeast lifespan reduction project, restrictive growth control (AID 706;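 active = growth inhibition above a set limit, 3 SD over mean compound inhibition, in both replicates, cut at about 43% in these data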;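 also: modified DeaD lifespan yeast strain shifted to restrictive glucose medium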); conditions: OD615, 48 h, at 10 µM, hits give high values
In short: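 Material: modified S. cerevisiae; buffer or medium: CSMM-D glucose medium; doses: one concentration, 10 µM final, 0.25% DMSO; incubation: 48 h compound exposure at 30 °C; detection: optical density at 615 nm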

[3] = viability gain of MRP-1-high H69AR cells under doxorubicin, pilot screen, MRP-1 activator project, CellTiter-Glo, duplicate (AID 807;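 active = viability increase at or above a cutoff of the median across tested compounds plus 3 SD, cut at about 8.5% in these data, passing the limit was not always enough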;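 also: compound pretreatment 18-22 h then 72 h combined with doxorubicin; 0% = doxorubicin alone and 100% = vehicle without doxorubicin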); conditions: H69AR viability with doxorubicin, CellTiter-Glo luminescence; at 10 µM; hits give high values
[4] = growth suppression of beta-catenin knockout HCT116, pilot screen, human colon tumor cells (AID 823;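 active = cell viability at or below a set limit in both duplicate runs, the limit being the all-compound median minus 4 SD, cut at about 23% in these data, passing the limit was not always enough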;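 also: 0% = wells killed by 20 µM Hyamine and 100% = untreated DMSO cell wells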); conditions: CellTiter-Glo, 60 h, at 10 µM, hits give low values
[5] = growth suppression of PTEN-deleted HCT116, pilot screen, cell-based, HCT116 clonal line, CellTiter-Glo (AID 824); conditions: 60 h, at 10 µM, hits give low values;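 also: 0% = 20 µM Hyamine control and 100% = vehicle cell control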
[6] = inhibitors of the yeast RAM network, pilot screen, dse1pr::URA3 reporter, 5-FOA selection (AID 869;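 active = inhibition over a set limit, the all-compound mean plus 3 SD, in both replicate runs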;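 also: 0% = DMSO wells with no growth and 100% = 10 µM 1-NA-PP1 with full growth; RAM network block rescues cells from 5-FOA so hits raise OD615 growth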); conditions: S. cerevisiae dse1pr::URA3 5-FOA growth, OD615, 2 d; at 10 µM; hits give high values; strain carries analog-sensitive mutant Cbk1 kinase
[7] = RAM signaling pathway blockade in yeast – S. cerevisiae, Pdr1DBD-CYC8 efflux-inhibited sensitized strain, primary screen (AID 1298;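 active = RAM network inhibition above 8.4% in each of two replicates, 3 SD over the compound average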;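 also: 0% = DMSO untreated cells without growth and 100% = 10 µM 1-NA-PP1 full growth; higher means more yeast growth rescued from 5-FOA killing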); conditions: S. cerevisiae cbk1-as DSE1-URA3 strain, 5-FOA growth OD615, 2 d; at 50 µM; hits give high values

Cc1cccn2cc(CCNC(=O)c3ccc(Br)o3)nc12
inactive: growth inhibition [1] -8.18% | growth inhibition [2] -5.67% | viability increase [3] -1.61% | viability [4] 99% | viability [5] 94.3% | inhibition [6] 1.12% | RAM network inhibition [7] 1.91%

Cc1ccc(N(CC(=O)NC2CCC(C)CC2)S(=O)(=O)c2cccnc2)cc1 (configuration not stated)
inactive: growth inhibition [1] 4.48% | growth inhibition [2] 8.91% | viability increase [3] 0.07% | viability [4] 98.3% | viability [5] 98.1% | inhibition [6] 1.15% | RAM network inhibition [7] -1.86%

COc1cc(C2NC(=O)NC(C)=C2C(=O)OC2CCCCC2)cc(Br)c1O (configuration not stated)
inactive: growth inhibition [1] -9.15% | growth inhibition [2] -9.77% | viability increase [3] 0.18% | viability [4] 82.1% | viability [5] 77.3% | inhibition [6] 0.33% | RAM network inhibition [7] 8.82%

CC1CCN(c2nc3c(c(=O)[nH]c(=O)n3C)n2Cc2ccccc2Cl)CC1
inactive: growth inhibition [1] -10.2% | growth inhibition [2] -20.9% | viability increase [3] -6.47% | viability [4] 87.6% | viability [5] 72% | inhibition [6] 2.75% | RAM network inhibition [7] 9.67%

COc1ccc(C(C(=O)NC2CCCC2)N2CCc3ccccc32)cc1 (configuration not stated)
inactive: growth inhibition [1] -12.6% | growth inhibition [2] -11.4% | viability increase [3] -3.02% | viability [4] 92.8% | viability [5] 87.9% | inhibition [6] 1.26% | RAM network inhibition [7] 1.52%

CCCCCn1c(NCc2ccco2)nc2ccccc21
inactive: growth inhibition [1] 0.22% | growth inhibition [2] 1.09% | viability increase [3] -5.56% | viability [4] 84.9% | viability [5] 72.9% | inhibition [6] 1.6% | RAM network inhibition [7] 1.9%

CCOC(=O)N1CCC(NC(=O)c2cc3c(C)nc4ccccc4c3o2)CC1
inactive: growth inhibition [1] -14.7% | growth inhibition [2] -11.2% | viability increase [3] -3.16% | viability [4] 92.6% | viability [5] 91.5% | inhibition [6] 0.54% | RAM network inhibition [7] 3.54%

CC1CCN(c2nnc(N3CCC(C)CC3)c3ccccc23)CC1
inactive: growth inhibition [1] -19.1% | growth inhibition [2] -14.8% | viability increase [3] -3.17% | viability [4] 84% | viability [5] 81.8% | inhibition [6] 1.98% | RAM network inhibition [7] 4.58%

Cc1cccc(N=C2NC(=O)/C(=C3/C(=O)N(C)c4ccccc43)S2)c1C
inactive: growth inhibition [1] -18.4% | growth inhibition [2] -15.6% | viability increase [3] -7.01% | viability [4] 95.5% | viability [5] 91.1% | inhibition [6] 2.91% | RAM network inhibition [7] 1.77%

N#CC1=C(SCC(=O)Nc2ccccc2)NC(=O)CC1c1ccc(O)cc1 (configuration not stated)
inactive: growth inhibition [1] -15.2% | growth inhibition [2] -10.5% | viability increase [3] -2.43% | viability [4] 91.4% | viability [5] 86.5% | inhibition [6] 1.42% | RAM network inhibition [7] -0.69%

COc1ccc(-c2noc(Cc3ccccc3OC)n2)cc1
inactive: growth inhibition [1] -15.1% | growth inhibition [2] -10.5% | viability increase [3] 1.93% | viability [4] 94% | viability [5] 83.7% | inhibition [6] 1.83% | RAM network inhibition [7] 1.94%

CCCNc1nc2c(c(=O)[nH]c(=O)n2C)n1CCc1ccccc1
inactive: growth inhibition [1] -3.82% | growth inhibition [2] 0.97% | viability increase [3] -1.3% | viability [4] 112% | viability [5] 103% | inhibition [6] 1.56% | RAM network inhibition [7] 5.88%

Cc1cc(C)cc(-c2nc(-c3ccncc3)no2)c1
inactive: growth inhibition [1] 0.275% | growth inhibition [2] 15.9% | viability increase [3] 3.69% | viability [4] 91.1% | viability [5] 92% | inhibition [6] 1.11% | RAM network inhibition [7] 5.99%

O=C(c1cc(-c2cccc(O)c2)on1)N1CCc2ccccc2C1
inactive: growth inhibition [1] -7.54% | growth inhibition [2] -17.6% | viability increase [3] 1.48% | viability [4] 114% | viability [5] 99.2% | inhibition [6] 0.005% | RAM network inhibition [7] -2.99%

COC(=O)CN1C(=O)CC(C)(C)Sc2ccccc21
inactive: growth inhibition [1] -16.9% | growth inhibition [2] -27.1% | viability increase [3] 1.77% | viability [4] 103% | viability [5] 101% | inhibition [6] 2.17% | RAM network inhibition [7] 2.53%

CC(=O)N(Cc1ccco1)C1(C(=O)NC2CCCCC2)CCCCC1
inactive: growth inhibition [1] -10.7% | growth inhibition [2] -22.6% | viability increase [3] -2.47% | viability [4] 94.9% | viability [5] 94.5% | inhibition [6] 3.02% | RAM network inhibition [7] 1.51%

CC1=CC(C)(C)Nc2ccc(OC(=O)c3ccco3)cc21
active: viability [4] 0.49% | viability [5] 0.6%
inactive: growth inhibition [1] 1.4% | growth inhibition [2] -5.68% | viability increase [3] -7.71% | inhibition [6] 0.475% | RAM network inhibition [7] 0.98%

Cc1nc2cc(-c3cccc(F)c3)nn2c(C)c1CCC(=O)NC(C)CCc1ccco1 (configuration not stated)
inactive: growth inhibition [1] -10.1% | growth inhibition [2] -2.46% | viability increase [3] -1.36% | viability [4] 69.7% | viability [5] 72.6% | inhibition [6] 0.955% | RAM network inhibition [7] 3.16%

Cc1c(C(=O)NCc2cccnc2)sc2nc(-c3ccc(F)cc3)cn12
inactive: growth inhibition [1] -6.33% | growth inhibition [2] 22.2% | viability increase [3] 0.45% | viability [4] 77.3% | viability [5] 78% | inhibition [6] 1.01% | RAM network inhibition [7] 2.56%

CCOc1ccc(N(CC(=O)Nc2ccc(OC)cc2)S(=O)(=O)c2c(C)noc2C)cc1
inactive: growth inhibition [1] -8.01% | growth inhibition [2] -2.61% | viability increase [3] -3.3% | viability [4] 83.5% | viability [5] 73.9% | inhibition [6] 3.53% | RAM network inhibition [7] 4.12%

Cc1ccc(Nc2nc(N3CCOCC3)nc(N3CCOCC3)n2)cc1
inactive: growth inhibition [1] -16.7% | growth inhibition [2] -7.55% | viability increase [3] -2.57% | viability [4] 64.2% | viability [5] 65.7% | inhibition [6] 1.06% | RAM network inhibition [7] 2.07%

CC(=O)N1CCN(c2ccc(NCc3ccc(F)cc3)cc2)CC1
inactive: growth inhibition [1] -7.68% | growth inhibition [2] 0.705% | viability increase [3] -2.9% | viability [4] 90.1% | viability [5] 83.1% | inhibition [6] 2.81% | RAM network inhibition [7] 2.34%

CCSc1nnc(Cn2c(=O)sc3ccccc32)n1C
inactive: growth inhibition [1] -8.03% | growth inhibition [2] 5.23% | viability increase [3] -0.33% | viability [4] 95.7% | viability [5] 96.2% | inhibition [6] 0.71% | RAM network inhibition [7] -0.45%

COC(=O)NCC(c1cccnc1)N1CCN(c2ccccc2)CC1 (configuration not stated)
inactive: growth inhibition [1] -3.09% | growth inhibition [2] -0.34% | viability increase [3] 0.41% | viability [4] 91.3% | viability [5] 96.8% | inhibition [6] 0.355% | RAM network inhibition [7] -1.35%

CCCCNC(=O)c1ccc(CS(=O)(=O)c2ccc(OC)cc2)o1
inactive: growth inhibition [1] -14.2% | growth inhibition [2] -23% | viability increase [3] -0.64% | viability [4] 107% | viability [5] 97.8% | inhibition [6] 0.45% | RAM network inhibition [7] 2.18%

CCCCCN=C(C)c1c(O)c2ccccc2oc1=O
inactive: growth inhibition [1] 1.51% | growth inhibition [2] 1.03% | viability increase [3] 1.19% | viability [4] 94.8% | viability [5] 90.7% | inhibition [6] -0.66% | RAM network inhibition [7] -1.55%

N#CCn1c(C2CCCCC2)nc2ccccc2c1=O
inactive: growth inhibition [1] -27% | growth inhibition [2] -22.9% | viability increase [3] -4.23% | viability [4] 90.2% | viability [5] 84.5% | inhibition [6] 0.79% | RAM network inhibition [7] 3.71%

Cc1ccc(-c2nc(CS(=O)CC(=O)N3CCN(c4ncccn4)CC3)c(C)o2)cc1 (configuration not stated)
inactive: growth inhibition [1] -0.52% | growth inhibition [2] 10.7% | viability increase [3] -2.28% | viability [4] 76.8% | viability [5] 90.2% | inhibition [6] 2.31% | RAM network inhibition [7] 4.78%

CCOC(=O)c1sc(NC(C)=O)cc1C
inactive: growth inhibition [1] -1.26% | growth inhibition [2] 4.88% | viability increase [3] 0.69% | viability [4] 115% | viability [5] 96% | inhibition [6] 0.47% | RAM network inhibition [7] 1.02%

CCS(=O)(=O)Nc1ccc(-c2ccc(NS(=O)(=O)CC)c(OC)c2)cc1OC
inactive: growth inhibition [1] -3.19% | growth inhibition [2] -1.95% | viability increase [3] -3.7% | viability [4] 103% | viability [5] 101% | inhibition [6] 2.69% | RAM network inhibition [7] 6.39%

COc1ccc(C2OC(=O)CC2C(=O)N2CCN(c3cc(Cl)ccc3C)CC2)cc1OC (configuration not stated)
inactive: growth inhibition [1] -0.42% | growth inhibition [2] 4.67% | viability increase [3] -2.26% | viability [4] 96.8% | viability [5] 95.5% | inhibition [6] 0.44% | RAM network inhibition [7] 2.7%

CCN1CCCC1CNC(=O)Cn1cnc2sc(C)c(S(=O)(=O)N3CCC(C)CC3)c2c1=O (configuration not stated)
inactive: growth inhibition [1] -4.5% | growth inhibition [2] -14.6% | viability increase [3] -4.44% | viability [4] 104% | viability [5] 84% | inhibition [6] 2.9% | RAM network inhibition [7] 4.06%

CCOc1ccc2nc(N3CCC(C(=O)N4CCN(c5ccccn5)CC4)CC3)sc2c1
inactive: growth inhibition [1] -4.53% | growth inhibition [2] -8.55% | viability increase [3] -6.17% | viability [4] 50.9% | viability [5] 55.7% | inhibition [6] -0.605% | RAM network inhibition [7] 2.36%

CCCNc1nc2c(c(=O)[nH]c(=O)n2C)n1Cc1cccc(Br)c1
inactive: growth inhibition [1] -4.76% | growth inhibition [2] -9.2% | viability increase [3] -2.4% | viability [4] 97.8% | viability [5] 92.6% | inhibition [6] 3.46% | RAM network inhibition [7] 7.91%

CCOC(=O)COc1cc2c(C(=O)OCC)c(C)oc2cc1Br
inactive: growth inhibition [1] -10% | growth inhibition [2] -2.66% | viability increase [3] -2.07% | viability [4] 89.3% | viability [5] 89.8% | inhibition [6] 1.04% | RAM network inhibition [7] 12.8%

O=C(Cn1c(=O)sc2ccccc21)N1CCOCC1
inactive: growth inhibition [1] -1.21% | growth inhibition [2] -4.46% | viability increase [3] -1.06% | viability [4] 95.5% | viability [5] 102% | inhibition [6] 0.485% | RAM network inhibition [7] 0.67%
